Experimental data from different studies.
Converted amounts (≈) assume the structure as drawn.

CC(O)CSc1nnc(-c2cc3c(ccc4ccccc43)o2)n1-c1ccccc1 (stereo not shown)  inhibition zone (Escherichia coli; microbial growth, disc diffusion; 25 µg/disc): 15.7 mm
CO/N=C(\C(=O)N[C@@H]1C(=O)N2C(C(=O)O)=C(COC(C)=O)CS[C@H]12)c1csc(N)n1  MIC90 (Escherichia coli; microbial growth, broth dilution; clinical isolate): 64 µg/mL (≈ 141 µM)
C[C@@H](O)[C@H]1C(=O)N2C(C(=O)O)=C(SCCN=CN)C[C@H]12  inhibition zone (Escherichia coli; microbial growth, disc diffusion; 2000 µg/mL, 24 h): 18.5 mm
CO/N=C(\C(=O)N[C@@H]1C(=O)N2C(C(=O)O)=C(CSC(=O)c3ccco3)CS[C@H]12)c1csc(N)n1  MBC (Staphylococcus aureus; microbial killing; CVCC546; 18 h): 2 µg/mL
CC1(C)S[C@@H]2[C@H](NC(=O)[C@H](N)c3ccc(O)cc3)C(=O)N2[C@H]1C(=O)O  inhibition zone (Escherichia coli; microbial growth, disc diffusion; 100 µg/mL, 24 h): 20 mm
CC(C)(O/N=C(\C(=O)N[C@@H]1C(=O)N2C(C(=O)[O-])=C(C[n+]3ccccc3)CS[C@H]12)c1csc(N)n1)C(=O)O  inhibition zone (Escherichia coli; microbial growth, disc diffusion; 2000 µg/mL, 24 h): 5 mm
CC(O)CSc1nnc(-c2cc3ccccc3o2)n1-c1ccccc1 (stereo not shown)  inhibition zone (Staphylococcus aureus; microbial growth, disc diffusion; 25 µg/disc): 11.3 mm
C=C/C=C(\C)CC[C@H]1C[C@@H](O)CC(=O)O1  MIC (Staphylococcus aureus; microbial growth, broth dilution; ATCC6538P): 256 µg/mL (≈ 1220 µM)
CC(O)CSc1nnc(Cn2cnc3c2c(=O)n(C)c(=O)n3C)n1-c1ccccc1 (stereo not shown)  inhibition zone (Escherichia coli; microbial growth, disc diffusion; 25 µg/disc): 11 mm
O=C(O)c1cn(C2CC2)c2cc(N3CCNCC3)c(F)cc2c1=O  inhibition zone (Escherichia coli; microbial growth, disc diffusion; 100 µg/mL, 24 h): 25 mm
